In PMC6069912 (ESMO Open, 2018):
*1 amine or outer side, *2 acyl side, *3 side chain or, on linkers, in order; H or OH if unused. Where a SMILES comes first, the peptide text is derived from it. Side-chain parts run from the residue outwards. [ ]: non-standard residue; d: D form. The star is where a group is joined. Ethylenediamine = C(CN[*:2])N[*:1]; Hyp = O=C(O)[C@@H]1C[C@@H](O)CN1; Phg = N[C@H](C(=O)O)c1ccccc1; CO = O=C([*:1])[*:2]; Bn = c1ccc(C*)cc1

How the values were obtained:
Assay type in all cases: in vivo, human
[1] = tested on: IGF-1, IGF-2, IGFBP2, IGFBP3, S100B, MIA; assay: Serum secretion and melanoma response biomarkers over time; details: patients
Method in brief: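 Serum S100B, MIA, IGF-1, IGF-2, IGFBP2 and IGFBP3 were followed over time in patients receiving the test compound SC tid (300–1200 µg escalation, optionally followed by 80 mg long-acting IM every 28 days). Results were summarised descriptively.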

[2] = tested on: patients with BRAF-WT and NRAS-WT metastatic melanoma; assay: Phase I safety: adverse events
Method in brief: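 Open-label intrapatient escalation of the test compound SC at 300, 600, 900 and 1200 µg tid over an 8-week dose-escalation phase. At each visit, monitoring covered laboratory tests, ECG, vital signs, physical examination and gall bladder ultrasound, with AEs recorded in the eCRF. AEs of any relationship were tabulated by preferred term and by the dose level at which they started. Safety set: ≥1 dose plus ≥1 post-baseline safety assessment.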

[3] = tested on: patient with BRAF-WT and NRAS-WT stage IVc cutaneous melanoma; assay: Individual patient response summary: ascites and weight; details: patient number 4, after readministration of pasireotide
Ki-67 = Ki-67 staining of tumour samples before and during pasireotide; details: assessed before and during treatment in four patients
[4] = tested on: BRAF-WT and NRAS-WT metastatic melanoma; assay: Antitumour activity: tumour response by RECIST 1.0; details: n=10, two patients, 95% CI 2.5 to 55.6; by CT or MRI and 18-FDG-PET
Method in brief: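 Patients with measurable RECIST 1.0 disease and ≥1 lesion suitable for 18-FDG-PET SUV measurement received the test compound SC at 300, 600, 900 and 1200 µg tid by intrapatient escalation for ≤8 weeks, optionally followed by 80 mg long-acting IM every 28 days. Investigators assessed response by RECIST 1.0 on CT/MRI on days 57, 113 and 169 and at end of treatment, and by adapted EORTC criteria on 18-FDG-PET on days 29 and 57. Efficacy set: ≥1 dose; 95% CI.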

[5] = Pharmacokinetics of pasireotide SC in patients, non-compartmental analysis
Method in brief: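 Patients received the test compound SC at 300–1200 µg tid during the dose-escalation phase. […] was sampled on days 1 and 8 of each of the four dose-escalation cycles and monthly during follow-up. Non-compartmental analysis gave Cmax and Cmin on days 1 and 8 of each cycle, and AUC0–2h at steady state.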

[6] = dose-escalation phase, AEs started at 300 µg tid SC, safety set n=10
[7] = dose-escalation phase, AEs started at 600 µg tid SC, safety set n=10
[8] = dose-escalation phase, AEs started at 900 µg tid SC, safety set n=10
[9] = dose-escalation phase, AEs started at 1200 µg tid SC, safety set n=10
[10] = dose-escalation phase, all patients (all dose levels), safety set n=10
[11] = overall (dose-escalation phase+follow-up phase), all patients, safety set n=10

NCCCC[C@@H]1NC(=O)[C@@H](Cc2c[nH]c3ccccc23)NC(=O)[C@H](c2ccccc2)NC(=O)[C@@H]2C[C@@H](OC(=O)NCCN)CN2C(=O)[C@H](Cc2ccccc2)NC(=O)[C@H](Cc2ccc(OCc3ccccc3)cc2)NC1=O [pasireotide] (cyclo([Hyp]([CO-Ethylenediamine])[Phg][dW]KY(Bn)F))
Serum level of IGF-1 during treatment ([1]; over time): decrease
Serum level of IGF-2 during treatment ([1]; over time): decrease
Serum level of MIA during treatment ([1]; over time): decrease
Serum level of S100B during treatment ([1]; over time): decrease
IGFBP2 serum levels with time ([1]; serum): increase
IGFBP3 levels with time ([1]; serum): decrease
Tolerability in patients with BRAF-WT and NRAS-WT melanoma ([2]; authors' overall conclusion): safe and well tolerated
Chills, AE regardless of study drug relationship [2, 6]: 0 n (%)
Diarrhoea, AE regardless of study drug relationship [2, 6]: 4 (40) n (%)
Fatigue, AE regardless of study drug relationship [2, 6]: 2 (20) n (%)
Hyperglycaemia, AE regardless of study drug relationship [2, 6]: 2 (20) n (%)
Hypophosphatemia, AE regardless of study drug relationship [2, 6]: 1 (10) n (%)
Nausea, AE regardless of study drug relationship [2, 6]: 3 (30) n (%)
Tumour pain, AE regardless of study drug relationship [2, 6]: 2 (20) n (%)
Chills, AE regardless of study drug relationship [2, 7]: 1 (10) n (%)
Diarrhoea, AE regardless of study drug relationship [2, 7]: 1 (10) n (%)
Fatigue, AE regardless of study drug relationship [2, 7]: 0 n (%)
Hyperglycaemia, AE regardless of study drug relationship [2, 7]: 0 n (%)
Hypophosphatemia, AE regardless of study drug relationship [2, 7]: 1 (10) n (%)
Nausea, AE regardless of study drug relationship [2, 7]: 2 (20) n (%)
Tumour pain, AE regardless of study drug relationship [2, 7]: 0 n (%)
Chills, AE regardless of study drug relationship [2, 8]: 1 (10) n (%)
Diarrhoea, AE regardless of study drug relationship [2, 8]: 0 n (%)
Fatigue, AE regardless of study drug relationship [2, 8]: 0 n (%)
Hyperglycaemia, AE regardless of study drug relationship [2, 8]: 0 n (%)
Hypophosphatemia, AE regardless of study drug relationship [2, 8]: 1 (10) n (%)
Nausea, AE regardless of study drug relationship [2, 8]: 1 (10) n (%)
Tumour pain, AE regardless of study drug relationship [2, 8]: 0 n (%)
Chills, AE regardless of study drug relationship [2, 9]: 0 n (%)
Diarrhoea, AE regardless of study drug relationship [2, 9]: 0 n (%)
Fatigue, AE regardless of study drug relationship [2, 9]: 0 n (%)
Hyperglycaemia, AE regardless of study drug relationship [2, 9]: 0 n (%)
Hypophosphatemia, AE regardless of study drug relationship [2, 9]: 0 n (%)
Nausea, AE regardless of study drug relationship [2, 9]: 0 n (%)
Tumour pain, AE regardless of study drug relationship [2, 9]: 0 n (%)
Chills, AE regardless of study drug relationship [2, 10]: 2 (20) n (%)
Diarrhoea, AE regardless of study drug relationship [2, 10]: 5 (50) n (%)
Fatigue, AE regardless of study drug relationship [2, 10]: 2 (20) n (%)
Hyperglycaemia, AE regardless of study drug relationship [2, 10]: 2 (20) n (%)
Hypophosphatemia, AE regardless of study drug relationship [2, 10]: 2 (20) n (%)
Nausea, AE regardless of study drug relationship [2, 10]: 5 (50) n (%)
Tumour pain, AE regardless of study drug relationship [2, 10]: 2 (20) n (%)
Incidence of chills (most commonly reported AEs) ([2]; dose-escalation phase, n=10): 20%
Incidence of diarrhoea (most commonly reported AEs) ([2]; dose-escalation phase, n=10): 50%
Incidence of fatigue (most commonly reported AEs) ([2]; dose-escalation phase, n=10): 20%
Incidence of hyperglycaemia (most commonly reported AEs) ([2]; dose-escalation phase, n=10): 20%
Incidence of hypophosphatemia (most commonly reported AEs) ([2]; dose-escalation phase, n=10): 20%
Incidence of nausea (most commonly reported AEs) ([2]; dose-escalation phase, n=10): 50%
Incidence of tumour pain (most commonly reported AEs) ([2]; dose-escalation phase, n=10): 20%
Study drug-related AE: diarrhoea ([2]; dose-escalation phase, n=10): 50%
Study drug-related AE: fatigue ([2]; dose-escalation phase, n=10): 20%
Study drug-related AE: hyperglycaemia ([2]; dose-escalation phase, n=10): 20%
Study drug-related AE: nausea ([2]; dose-escalation phase, n=10): 50%
Chills, AE regardless of study drug relationship [2, 11]: 2 (20) n (%)
Diarrhoea, AE regardless of study drug relationship [2, 11]: 5 (50) n (%)
Fatigue, AE regardless of study drug relationship [2, 11]: 3 (30) n (%)
Hyperglycaemia, AE regardless of study drug relationship [2, 11]: 3 (30) n (%)
Hypophosphatemia, AE regardless of study drug relationship [2, 11]: 3 (30) n (%)
Nausea, AE regardless of study drug relationship [2, 11]: 5 (50) n (%)
Tumour pain, AE regardless of study drug relationship [2, 11]: 2 (20) n (%)
Weight decreased, AE regardless of study drug relationship [2, 11]: 2 (20) n (%)
Incidence of chills (most commonly reported AEs) ([2]; overall safety, n=10): 20%
Incidence of decreased weight (most commonly reported AEs) ([2]; overall safety, n=10): 20%
Incidence of diarrhoea (most commonly reported AEs) ([2]; overall safety, n=10): 50%
Incidence of fatigue (most commonly reported AEs) ([2]; overall safety, n=10): 30%
Incidence of hyperglycaemia (most commonly reported AEs) ([2]; overall safety, n=10): 30%
Incidence of hypophosphatemia (most commonly reported AEs) ([2]; overall safety, n=10): 30%
Incidence of nausea (most commonly reported AEs) ([2]; overall safety, n=10): 50%
Incidence of tumour pain (most commonly reported AEs) ([2]; overall safety, n=10): 20%
Study drug-related AE: diarrhoea ([2]; overall safety, n=10): 50%
Study drug-related AE: fatigue ([2]; overall safety, n=10): 20%
Study drug-related AE: hyperglycaemia ([2]; overall safety, n=10): 30%
Study drug-related AE: hypophosphatemia ([2]; overall safety, n=10): 20%
Study drug-related AE: nausea ([2]; overall safety, n=10): 50%
Study drug-related AE: weight decrease ([2]; overall safety, n=10): 20%
Study drug-related AEs, patients with any ([2]; overall safety, n=10): 80%
Grade 3 or 4 drug-related AEs ([2]; overall safety, diarrhoea and nausea in one patient, hypophosphatemia in one patient, n=10): 20%
Improvement in ascites [3]: from grade 2 to grade 1
Reduction in weight ([3]; ascites): from 85 kg to 63 kg
Tumour samples with decreases in Ki-67 staining following treatment (Ki-67): Three of the four
Best overall DCR (stable disease or better) [4]: 20%
Accumulation ratio of AUC0–2h ([5]; 300 µg three times a day SC, patients): 147%
AUC0–2h, Cmax and Cmin versus dose ([5]; mean plasma concentration versus time profiles on day 8, 300-1200 µg tid SC): increased with the increasing dose
